Test results as given in ChEMBL document CHEMBL4014336 (J Med Chem, 2017).

Columns and labels:
[1] = AUC (0 to 24 hrs) in rat at […], iv; type: ADME, organism-based; design: time < 24 hr, dose 7.7 mg/kg, route intravenous; details: in vivo
[2] = Oral bioavailability in mouse at 10 mg/kg; type: ADME, organism-based; details: in vivo
[3] = tested on: Rattus norvegicus; test: Volume of distribution at steady state in rat at […], iv; type: ADME, organism-based; details: in vivo
[4] = tested on: Mus musculus; test: In vivo inhibition of 11beta-HSD1 in po dosed non-fasting diet-induced obese mouse assessed as plasma concentration required to show decrease in corticosterone excursion pretreated for 60 mins followed by DHC administration measured up to 120 mins by enzyme immunosorbent assay; type: functional, organism-based
Method in brief: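 Nonfasting diet-induced obese male mice, groups of n = 6 matched for body weight. Tail bleed at −60 min, then oral dosing with vehicle (0.5% Methocel, 0.1% Tween 80 in water) or drug. DHC 10 mg/kg given orally 60 min later. Bleeds at 30, 60 and 120 min after DHC. Plasma corticosterone measured by enzyme immunosorbent assay. Drug levels measured in terminal bleed samples.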

[5] = Metabolic stability in mouse liver microsomes assessed as UGT-mediated glucuronidation of compound by measuring half life in presence of UDPGA; type: ADME
Method in brief: (§1)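 Liver microsomal glucuronidation incubations in the presence of UDPGA; parent half-life determined.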

[6] = tested on: Liver; test: Metabolic stability in rat liver microsomes assessed as parent compound remaining after 10 mins; type: ADME, microsome; details: microsomes, 10 min
Method in brief: (§2)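 Parent compound remaining after a 10 min incubation with human, mouse or rat liver microsomes.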

[7] = tested on: Cynomolgus monkey; test: Toxicity in cynomolgus monkey assessed as HPA axis activation by measuring cortisol level at 1 to 10 mg/kg for 7 days; type: organism-based, Macaca fascicularis; details: in vivo, 168 h
[8] = tested on: Cynomolgus monkey; test: In vivo inhibition of 11beta-HSD1 in non-fasting diet-induced obese cynomolgus monkey assessed as decrease in corticosterone excursion in plasma pretreated via oral gavage for 30 mins followed by DHC administration measured up to 60 mins by enzyme immunosorbent assay; type: functional; details: Macaca fascicularis
Method in brief: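 Cynomolgus monkeys given test compound at a predetermined time before the experiment, chosen from its pharmacokinetics. Substrate DHC (rodent substrate, used in place of cortisone) given afterwards. Blood sampled at various times. Design otherwise similar to the mouse DHC challenge.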

[9] = Protein binding in dog plasma; type: ADME, cell-free, Canis lupus familiaris; details: read-out: PPB (converted)
[10] = target: 11-beta-hydroxysteroid dehydrogenase type 2 (Rattus norvegicus, UniProt P50233); test: Inhibition of rat 11beta-HSD2
[11] = Half life in human liver microsomes; type: ADME, microsome
Method in brief: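 Human liver microsome incubation; parent half-life determined.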

[12] = Protein binding in cynomolgus monkey plasma; type: ADME, cell-free, Macaca fascicularis; details: read-out: PPB (converted)
[13] = tested on: Rattus norvegicus; test: Apparent elimination half life in rat at […], iv; type: ADME, organism-based; details: in vivo
[14] = Oral bioavailability in cynomolgus monkey at 3 mg/kg; type: ADME, organism-based, Macaca fascicularis; details: in vivo
[15] = Metabolic stability in dog liver microsomes assessed as UGT-mediated glucuronidation of compound by measuring half life in presence of UDPGA; type: ADME, Canis lupus familiaris; method in brief: as §1
[16] = target: Cytochrome P450 2A6 (Homo sapiens, UniProt P11509); test: Inhibition of CYP2A6 (unknown origin); type: ADME
[17] = target: 11-beta-hydroxysteroid dehydrogenase type 2 (Homo sapiens, UniProt P80365); test: Inhibition of human 11beta-HSD2 up to 30 uM
Method in brief: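 Human 11β-HSD2 counter-screen in vitro; compound tested up to 30 μM.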

[18] = tested on: Rattus norvegicus; test: Toxicity in rat assessed as hypokalemia at 300 mg/kg for 2 weeks; type: organism-based; details: in vivo, 336 h
Method in brief: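 Exploratory rat toxicology study lasting 2 weeks, with 300 mg/kg as the highest dose given. The study assessed hypokalemia, plasma volume expansion, hypertension and renal toxicity.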

[19] = tested on: Mus musculus; test: In vivo inhibition of 11beta-HSD1 in po dosed non-fasting diet-induced obese mouse assessed as decrease in corticosterone excursion in plasma pretreated for 60 mins followed by DHC administration measured up to 120 mins by enzyme immunosorbent assay; type: functional
Method in brief: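 Nonfasting diet-induced obese male mice, groups of n = 6 matched for body weight; tail bleed at −60 min, then oral vehicle (0.5% Methocel, 0.1% Tween 80 in water) or drug. At 60 min, bleed and oral DHC 10 mg/kg. Bleeds at 30, 60 and 120 min post-DHC. Plasma corticosterone measured by enzyme immunosorbent assay; drug levels in terminal bleed.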

[20] = AUC (0 to 24 hrs) in mouse at 5 mg/kg, iv; type: ADME, organism-based; design: time < 24 hr, dose 5 mg/kg, route intravenous; details: in vivo
[21] = in vivo; details: mouse, liver / plasma, iv, 5 mg/kg
[22] = MRT in cynomolgus monkey at 1 mg/kg, iv; type: ADME, organism-based, Macaca fascicularis; details: in vivo
[23] = tested on: HepG2; test: Cytotoxicity against human HepG2 cells at 80 uM; type: cell-based; details: hepg2, 80 µM
Method in brief: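 HepG2 cells exposed at 80 μM; cytotoxicity assessed.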

[24] = tested on: Plasma; test: Fraction unbound in cynomolgus monkey plasma at 1 mg/kg after 24 hrs; type: ADME, organism-based, Macaca fascicularis; details: in vivo
[25] = MRT in dog at 1 mg/kg, iv; type: ADME, organism-based, Canis lupus familiaris; details: in vivo
[26] = tested on: Liver; test: Metabolic stability in human liver microsomes assessed as parent compound remaining after 10 mins; type: ADME, microsome; details: microsomes, 10 min; method in brief: as §2
[27] = AUC (0 to 24 hrs) in cynomolgus monkey at 1 mg/kg, iv; type: ADME, organism-based, Macaca fascicularis; design: dose 1 mg/kg, time < 24 hr, route intravenous; details: in vivo
[28] = Total plasma clearance in cynomolgus monkey at 1 mg/kg, iv; type: ADME, organism-based, Macaca fascicularis

11-beta-hydroxysteroid dehydrogenase type 2 (Rattus norvegicus, UniProt P50233), sequence (P50233 whole entry): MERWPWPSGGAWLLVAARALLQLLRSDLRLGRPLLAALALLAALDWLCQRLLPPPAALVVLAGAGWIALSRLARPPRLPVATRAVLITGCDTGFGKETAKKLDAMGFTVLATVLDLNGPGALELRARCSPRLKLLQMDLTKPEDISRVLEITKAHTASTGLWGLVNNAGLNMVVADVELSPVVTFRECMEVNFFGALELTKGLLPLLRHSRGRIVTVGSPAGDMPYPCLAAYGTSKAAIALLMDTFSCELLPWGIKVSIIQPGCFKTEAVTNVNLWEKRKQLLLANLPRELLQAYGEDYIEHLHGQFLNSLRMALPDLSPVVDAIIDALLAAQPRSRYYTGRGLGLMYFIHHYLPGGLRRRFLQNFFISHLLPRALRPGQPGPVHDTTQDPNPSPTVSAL
Cytochrome P450 2A6, sequence (P11509 whole entry): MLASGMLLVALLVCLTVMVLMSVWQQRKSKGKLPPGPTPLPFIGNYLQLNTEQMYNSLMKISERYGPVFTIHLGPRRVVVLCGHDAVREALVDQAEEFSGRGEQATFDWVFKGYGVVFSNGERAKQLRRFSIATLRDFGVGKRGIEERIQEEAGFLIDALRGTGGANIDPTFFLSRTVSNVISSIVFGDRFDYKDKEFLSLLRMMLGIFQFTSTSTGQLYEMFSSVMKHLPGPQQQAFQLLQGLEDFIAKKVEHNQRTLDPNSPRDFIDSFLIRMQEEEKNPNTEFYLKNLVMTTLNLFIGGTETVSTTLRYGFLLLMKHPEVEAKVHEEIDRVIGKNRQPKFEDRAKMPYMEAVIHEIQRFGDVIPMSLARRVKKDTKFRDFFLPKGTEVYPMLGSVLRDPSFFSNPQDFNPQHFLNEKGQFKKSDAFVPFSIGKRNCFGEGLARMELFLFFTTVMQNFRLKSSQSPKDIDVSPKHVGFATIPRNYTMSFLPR
11-beta-hydroxysteroid dehydrogenase type 2 (Homo sapiens, UniProt P80365), sequence (P80365 whole entry): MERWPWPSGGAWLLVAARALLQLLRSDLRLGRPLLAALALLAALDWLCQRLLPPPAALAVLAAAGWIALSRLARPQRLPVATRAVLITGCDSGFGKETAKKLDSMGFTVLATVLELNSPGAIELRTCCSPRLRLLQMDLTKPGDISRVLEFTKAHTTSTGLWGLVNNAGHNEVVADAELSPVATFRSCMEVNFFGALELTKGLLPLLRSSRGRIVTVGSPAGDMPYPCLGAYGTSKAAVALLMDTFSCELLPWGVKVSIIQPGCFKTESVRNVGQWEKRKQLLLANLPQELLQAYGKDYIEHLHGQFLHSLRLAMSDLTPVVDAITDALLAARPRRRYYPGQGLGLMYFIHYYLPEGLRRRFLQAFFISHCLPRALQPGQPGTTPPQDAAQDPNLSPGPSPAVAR

O=C(CC1(c2ccccc2)C2CC3CC1CC(C2)C3O)N1CC(O)C1 (stereo in doubt; form 2)
AUC(0-t) at 24 h [1]: 6 µM·h
bioavailability [2]: 56%
Vdss [3]: 0.5 L/kg
EC50 [4]: 0.85 µM
half-life [5]: > 3.33 h
Stability [6]: 67%
Activity [7]: Non-Toxic
ED50 [8]: 0.12 mg/kg
fraction unbound [9]: 0.43
IC50 [10]: 3.5 µM
half-life [11]: 2.02 h
fraction unbound [12]: 0.32
betat1/2(app) [13]: 3 h
bioavailability [14]: 57%
half-life [15]: > 3.33 h
IC50 [16]: > 40 µM
inhibition (INH) [17]: Not Active
Activity [18]: Non-Toxic
ED50 [19]: 8.6 mg/kg
AUC(0-t) at 24 h [20]: 5 µM·h
Kp [21]: 1 to 56
MRT [22]: 3.3 h
Activity [23]: Non-Toxic
Cp(f) [24]: 2 nM
MRT [25]: 3.5 h
Stability [26]: 91%
AUC(0-t) at 24 h [27]: 2.3 µM·h
clearance [28]: 21.2 mL/min/kg
